Experimental data: ChEMBL document CHEMBL4480408 (J Med Chem, 2019)

Columns and labels:
[1] = target: GHB high-affinity binding site (rat)
[2] = target: GABA-A receptor; anion channel; assay: Displacement of [3H]muscimol from orthosteric binding site of GABA(A) receptor in Sprague-Dawley rat cortical synaptic membranes by liquid scintillation counting
[3] = target: T1, GABA-A receptor; alpha-1/beta-2/gamma-2 (Homo sapiens, UniProt P14867+P18507+P47870); format: cell-based
T1 sequence (P14867 whole entry): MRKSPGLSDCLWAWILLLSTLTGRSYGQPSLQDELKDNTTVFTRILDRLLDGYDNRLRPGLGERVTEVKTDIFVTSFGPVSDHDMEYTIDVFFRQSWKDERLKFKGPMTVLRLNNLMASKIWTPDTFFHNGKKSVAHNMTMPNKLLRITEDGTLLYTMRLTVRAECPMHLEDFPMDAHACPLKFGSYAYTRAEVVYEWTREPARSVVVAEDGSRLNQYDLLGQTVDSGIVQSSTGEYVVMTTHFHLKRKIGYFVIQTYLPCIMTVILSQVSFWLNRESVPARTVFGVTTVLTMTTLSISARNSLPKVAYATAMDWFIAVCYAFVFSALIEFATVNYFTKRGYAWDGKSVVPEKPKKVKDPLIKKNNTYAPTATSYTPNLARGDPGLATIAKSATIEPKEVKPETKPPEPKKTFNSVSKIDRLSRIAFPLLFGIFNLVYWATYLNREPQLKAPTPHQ
T1 sequence (P47870 whole entry): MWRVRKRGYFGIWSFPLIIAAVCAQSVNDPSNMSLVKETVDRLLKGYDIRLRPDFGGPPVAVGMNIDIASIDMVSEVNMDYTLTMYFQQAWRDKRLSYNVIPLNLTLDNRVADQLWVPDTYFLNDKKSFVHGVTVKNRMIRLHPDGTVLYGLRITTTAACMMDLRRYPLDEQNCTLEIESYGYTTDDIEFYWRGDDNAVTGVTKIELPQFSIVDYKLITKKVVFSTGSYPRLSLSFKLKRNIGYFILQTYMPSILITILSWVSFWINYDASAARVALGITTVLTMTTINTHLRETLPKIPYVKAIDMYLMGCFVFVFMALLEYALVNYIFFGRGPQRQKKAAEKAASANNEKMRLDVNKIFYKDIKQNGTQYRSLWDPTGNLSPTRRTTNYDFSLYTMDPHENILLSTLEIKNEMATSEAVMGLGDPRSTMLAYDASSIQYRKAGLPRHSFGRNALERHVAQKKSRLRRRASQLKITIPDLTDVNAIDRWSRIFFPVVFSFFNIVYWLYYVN
T1 sequence (P18507 whole entry): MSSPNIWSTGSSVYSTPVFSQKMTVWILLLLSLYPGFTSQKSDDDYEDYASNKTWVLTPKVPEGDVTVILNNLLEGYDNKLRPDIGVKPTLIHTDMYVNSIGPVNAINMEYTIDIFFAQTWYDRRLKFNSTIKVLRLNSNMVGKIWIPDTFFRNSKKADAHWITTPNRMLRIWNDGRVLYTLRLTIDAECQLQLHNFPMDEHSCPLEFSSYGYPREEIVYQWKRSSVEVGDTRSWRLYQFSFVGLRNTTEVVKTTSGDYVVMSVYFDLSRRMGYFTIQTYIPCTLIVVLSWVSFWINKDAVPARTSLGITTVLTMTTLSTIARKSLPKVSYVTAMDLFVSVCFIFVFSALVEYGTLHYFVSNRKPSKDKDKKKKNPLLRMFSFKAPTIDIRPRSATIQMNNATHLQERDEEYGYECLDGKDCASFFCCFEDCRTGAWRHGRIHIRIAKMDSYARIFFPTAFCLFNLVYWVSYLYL

[4] = Chemical stability of the compound; format: physicochemical
[5] = Drug uptake in C57BL/6JRj mouse brain at 10 mg/kg, ip after 30 mins by LC-MS analysis; format: ADME, organism-based; settings: read-out: Drug uptake
How it was run: (§1)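 Mice dosed i.p. at 10 mg/kg. Compound concentrations measured in brain (ng/g) and plasma (ng/mL). Brain-to-plasma distribution ratio taken from these two concentrations.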

[6] = Metabolic stability in mouse plasma assessed as compound remaining at 10 uM preincubated for 5 mins followed by NADPH addition and measured at 120 mins by UHPLC-MS/MS analysis; format: ADME, cell-free; settings: read-out: Stability
How it was run: (§2)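 Parent loss and parent-drug formation quantified by UHPLC-MS/MS. Percent remaining = internal-standard-corrected peak area at each time ÷ peak area at 0 min × 100. The 0-min peak area was compared with freshly prepared compound in neat buffer and MeCN. A dash at 0 min means the compound degraded during sample preparation and pre-incubation. Mean of three biological replicates.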

[7] = Ratio of drug uptake in C57BL/6JRj mouse brain to plasma at 10 mg/kg, ip after 30 mins by LC-MS analysis; format: ADME, organism-based; settings: read-out: BPR
How it was run: as §1

[8] = Metabolic stability in mouse liver microsomes assessed as compound remaining at 20 uM preincubated for 5 mins followed by NADPH addition and measured at 0 min by UHPLC-MS/MS analysis; format: ADME, Microsome; settings: read-out: Stability
How it was run: as §2

[9] = Plasma concentration in C57BL/6JRj mouse at 10 mg/kg, ip after 30 mins by LC-MS analysis; format: ADME, organism-based
How it was run: as §1

[10] = Metabolic stability in mouse liver microsomes assessed as compound remaining at 20 uM preincubated for 5 mins followed by NADPH addition and measured at 30 mins by UHPLC-MS/MS analysis; format: ADME, Microsome; settings: read-out: Stability
How it was run: as §2

[11] = Metabolic stability in mouse liver microsomes assessed as compound remaining at 20 uM preincubated for 5 mins followed by NADPH addition and measured at 60 mins by UHPLC-MS/MS analysis; format: ADME, Microsome; settings: read-out: Stability
How it was run: as §2

[12] = Metabolic stability in mouse plasma assessed as compound remaining at 10 uM preincubated for 5 mins followed by NADPH addition and measured at 60 mins by UHPLC-MS/MS analysis; format: ADME, cell-free; settings: read-out: Stability
How it was run: as §2

[13] = Metabolic stability in mouse plasma assessed as compound remaining at 10 uM preincubated for 5 mins followed by NADPH addition and measured at 0 min by UHPLC-MS/MS analysis; format: ADME, cell-free; settings: read-out: Stability
How it was run: as §2

[14] = Dissociation constant, pKa of the compound; format: physicochemical
[15] = Agonist activity at GABA(B) receptor (unknown origin); set-up: species or system Homo sapiens

| Compound | Ki [1] [µM] | Ki [2] [µM] | other results |
| --- | --- | --- | --- |
| On1cc(C2CCNCC2)c(-c2cccc(-c3ccccc3)c2)n1 | > 100 | 0.03 |  |
| O=C(O)CCC(O)c1ccc(OCc2ccccc2)cc1 (stereo unspecified) | 0.12 | > 100 |  |
| N=c1ccc(-c2ccc(Cl)cc2)nn1CCCC(=O)O | 11 | 0.61 | pKi [1]: 4.99; pKi [2]: 6.23 |
| N=c1ccc(-c2ccccc2)nn1CCCC(=O)O | 100 | 0.81 |  |
| N=c1ccc(-c2ccc(OCc3ccccc3)cc2)nn1CCCC(=O)O | 3.1 | 0.016 |  |
| N=c1ccc(-c2ccc(O)cc2)nn1CCCC(=O)O | 15 | 0.22 | IC50 [3]: 11 µM |
| COc1cccc(-c2ccc3nc(CC(=O)O)cn3n2)c1 | 0.44 | > 100 |  |
| COc1ccc(C2=NN3CC(CC(=O)O)N=C3C=C2)cc1 (stereo unspecified) | 45 | > 100 |  |
| CC(C)(C)C(=O)OCOC(=O)Cc1cn2nc(-c3ccc(Cl)cc3)ccc2n1 |  |  | Stability [4]: Unstable |
| CC(C)(C)OC(=O)Cc1cn2nc(-c3ccc(Cl)cc3)ccc2n1 |  |  | concentration at 0.5 h [5]: 798 ng/g; remaining at 2 h, 10 µM [6]: 36%; Kp at 0.5 h [7]: 3.68; remaining at 0 h, 20 µM [8]: 100%; concentration at 0.5 h [9]: 212 ng/mL; remaining at 0.5 h, 20 µM [10]: 90%; remaining at 1 h, 20 µM [11]: 98%; remaining at 1 h, 10 µM [12]: 51%; remaining at 0 h, 10 µM [13]: 100% |
| CCOC(=O)Cc1cn2nc(-c3ccc(Cl)cc3)ccc2n1 |  |  | Stability [4]: Unstable |
| O=C(O)Cc1cn2nc(-c3ccc(Cl)cc3)ccc2n1 | 0.22 | > 100 | concentration at 0.5 h [5]: 59 ng/g; remaining at 2 h, 10 µM [6]: 99%; Kp at 0.5 h [7]: 0.008; remaining at 0 h, 20 µM [8]: 100%; concentration at 0.5 h [9]: 7600 ng/mL; remaining at 0.5 h, 20 µM [10]: 105%; remaining at 1 h, 20 µM [11]: 100%; pKa [14]: 4.5; Stability [4]: Stable; remaining at 1 h, 10 µM [12]: 97%; remaining at 0 h, 10 µM [13]: 100% |
| COc1ccc(-c2ccc3nc(CC(=O)O)cn3n2)cc1 | 0.83 | > 100 | pKi [1]: 6.09 |
| COc1cccc(C2=NN3CC(CC(=O)O)N=C3C=C2)c1 (stereo unspecified) | > 100 | > 100 |  |
| O=C(O)Cc1cn2ccccc2n1 | 72 | > 100 |  |
| O=C(O)CC1CN2N=C(c3ccc(Cl)cc3)C=CC2=N1 (stereo unspecified) | 146 | > 100 | pKa [14]: 9.7 |

| Compound | Ki [1] [µM] | Ki [2] [µM] | other results |
| --- | --- | --- | --- |
| N=c1ccc(-c2ccc([N+](=O)[O-])cc2)nn1CCCC(=O)O | 14 | 0.75 | IC50 [3]: 30 µM |
| O=C(O)CC1CN2N=C(c3cccc(Cl)c3)C=CC2=N1 (stereo unspecified) | > 100 | > 100 |  |
| O=C(O)Cc1cn2ncccc2n1 | 9.9 | > 100 |  |
| CC(=O)OCOC(=O)Cc1cn2nc(-c3ccc(Cl)cc3)ccc2n1 |  |  | Stability [4]: Unstable |
| N=c1ccc(-c2cccc(N)c2)nn1CCCC(=O)O | 30 | 1.1 | IC50 [3]: 30 µM |
| O=C(O)Cc1cn2nc(-c3cccc(Cl)c3)ccc2n1 | 0.23 | > 100 |  |
| O=C(O)Cc1cn2nc(-c3ccc(Cl)c(Cl)c3)ccc2n1 | 0.19 | > 100 | pKi [1]: 6.77 |
| O=C(O)Cc1cn2nc(-c3ccc(OCc4ccccc4)cc3)ccc2n1 | 2.2 | > 100 |  |
| N=c1ccc(-c2cccc(Cl)c2)nn1CCCC(=O)O | 21 | 0.039 | pKi [1]: 4.66 |
| N=c1ccc(-c2cccc([N+](=O)[O-])c2)nn1CCCC(=O)O | 13 | 0.078 | IC50 [3]: 4.4 µM |
| O=C(O)CC1CN2N=C(c3ccccc3)C=CC2=N1 (stereo unspecified) | 427 | > 100 | pKi [1]: 3.41 |
| N=c1ccc(-c2cccc(OCc3ccccc3)c2)nn1CCCC(=O)O | 4.2 | 0.87 | pKi [1]: 5.39; pKi [2]: 6.07 |
| N=c1ccc(-c2cccc(O)c2)nn1CCCC(=O)O | 16 | 0.13 | IC50 [3]: 3.9 µM |
| O=C(O)Cc1cn2nc(-c3cccc(OCc4ccccc4)c3)ccc2n1 | 0.51 | > 100 | pKi [1]: 6.33 |
| O=C(O)CCCO [OXYBATE] |  |  | EC50 [15]: 5000 µM |
